Screening results from PubChem.
MBD2 inh = inhibitors of MBD2 binding to methylated DNA, primary screen, biochemical, TR-FRET, DNA-binding domain, human; AID 686964, 2013; Methyl-CpG-binding domain protein 2 (Homo sapiens), Q9UBB5; inhibition, % at 4.4 µM; 0.31% of 370,000 active; MBD2 binding to methylated oligonucleotide; in the data active = inhibition above about 13%
TDP2 absorb = human TDP2 enzyme inhibitors, primary screen, biochemical, epi absorbance, recombinant enzyme | Tyrosyl-DNA phosphodiesterase 2 (Homo sapiens), O95551 | T5PNP hydrolysis, p-nitrophenol absorbance 415 nm | inhibition, % at 12.8 µM | 0.34% of 370,000 active;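 active = inhibition above the mean of all tested compounds plus 3 SD, set per campaign, cut at about 25% in these data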
Target sequence (O95551 whole entry, looked up): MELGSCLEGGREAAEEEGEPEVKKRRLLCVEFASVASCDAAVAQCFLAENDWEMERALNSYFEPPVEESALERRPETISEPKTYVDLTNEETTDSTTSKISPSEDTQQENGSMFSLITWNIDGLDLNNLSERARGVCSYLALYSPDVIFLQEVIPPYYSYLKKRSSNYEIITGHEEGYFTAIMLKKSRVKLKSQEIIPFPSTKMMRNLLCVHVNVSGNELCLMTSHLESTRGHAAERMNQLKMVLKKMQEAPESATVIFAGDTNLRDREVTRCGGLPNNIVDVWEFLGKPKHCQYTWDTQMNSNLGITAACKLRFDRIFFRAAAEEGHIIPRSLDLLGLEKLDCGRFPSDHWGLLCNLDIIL
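Test system: Human TDP2 enzyme | Reagent: 5 mM T5PNP | Compound dosing: 12.8 µM single point, 1% DMSO | Incubation: Enzyme reaction with compound for 2 h at 37 °C | Technique: p-Nitrophenol epi absorbance | Read-out: % inhibition relative to enzyme-containing and enzyme-free wells | Benchmarks: High control without enzyme, low control DMSO plus TDP2 | Replicates: Singlicate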
UHRF1 MBD2 ctr = UHRF1 methylated DNA binding inhibitors, primary screen, counter-screen for MBD2 inhibitor project, biochemical, TR-FRET, human UHRF1, single concentration; UHRF1 binding to methylated oligo; inhibition, % at 4.4 µM; E3 ubiquitin-protein ligase UHRF1 (Homo sapiens), Q96T88; 0.75% of 370,000 active; AID 687016, 2013; in the data active = inhibition above about 21%;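 note: UHRF1 SRA domain binding a hemimethylated CpG hairpin DNA probe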
LEDGF integ inh = blockers of LEDGF/p75-dependent integrase strand transfer – biochemical, TR-FRET, high throughput, primary screen; inhibition, % at 3.7 µM; 0.64% of 370,000 active; HIV-1 integrase (with human LEDGF/p75); TR-FRET IN-LEDGF/p75 DNA integration, Eu/Cy5;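 active = inhibition above the screen-wide mean plus 3 SD, cut at about 13% in these data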;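 note: signal is the Cy5 over europium emission ratio at 671 and 618 nm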
TDP2 confirm = human TDP2 enzyme inhibitors, retest, confirmation, biochemical, epi absorbance, recombinant enzyme; shares compounds with TDP2 absorb; absorbance read-out; inhibition, % at 12.8 µM; 22% of 1,100 active; AID 743263, 2014; in the data active = inhibition above about 25%
Each line names hits and unclear results; the compound was inactive in the other large screens (follow-up assays come after a bar, where shown). Sampled rows, rich in hits. Any-hit rate of the full collection: about 1.6%.

O=C(NCc1ccc2c(c1)OCO2)C(=O)NCC1OCCN1S(=O)(=O)c1ccc(Br)cc1 (configuration not stated)	none
COc1ccc(N/C=C\C(=O)c2ccc3ccccc3c2)cc1	none
CCOC(=O)C1CCN(C2=C(NS(=O)(=O)c3ccc(Br)cc3)C(=O)c3ccccc3C2=O)CC1	TDP2 absorb 30 | TDP2 confirm inactive
COC(=O)c1cc(Br)c(=O)n(-c2nccs2)c1	none
O=C(NC1CCCC1)C(c1ccc(N2CCOCC2)cc1)N(Cc1ccccc1)C(=O)c1ccco1 (configuration not stated)	TDP2 absorb 32.2 | TDP2 confirm inactive
CCOC(=O)C1=C(C)NC2(O)c3ccccc3C(=O)C12O (configuration not stated)	TDP2 absorb 47.4 | TDP2 confirm 25.4
COC(=O)C1CN(C2CC2)CCS(=O)(=O)N1Cc1cn(Cc2ccc(Cl)cc2)nn1 (configuration not stated)	none
N#Cc1ccc2nc(-c3ccc(CN4CCC5(CC4)CNc4ccccc45)cc3)c(-c3ccccc3)nc2c1	none
CCn1c(SCC(=O)Nc2ccc(C(C)C)cc2)nnc1-c1ccc(C(C)(C)C)cc1	none
O=C1C(NS(=O)(=O)c2cccs2)=C(N2CCN(Cc3ccccc3)CC2)C(=O)c2ccccc21	TDP2 absorb 40 | TDP2 confirm inactive
O=C(CN1C(=O)c2ccccc2C1=O)NCc1ccccn1	none
O=C1c2cccnc2-c2ncccc21	none
CCCCCCNC(=O)C1CSCCS(=O)(=O)N1Cc1ccc(F)cc1 (configuration not stated)	none
O=C(Oc1coc(CSc2ncccn2)cc1=O)c1ccc([N+](=O)[O-])cc1	none
Brc1cccc(OCCCNC2CCCC2)c1	TDP2 absorb 26 | TDP2 confirm inactive
Cc1ccc(NC2=C(NCCO)C(=O)c3ccccc3C2=O)cc1	TDP2 absorb 43.5 | TDP2 confirm 39.5
O=C(O)c1ccc(NS(=O)(=O)c2cc(Cl)ccc2Cl)cc1O	TDP2 absorb 28.6 | TDP2 confirm inactive
Cc1ccc(CNC(=O)CN(Cc2cccs2)C(=O)C2(C)CC(=O)N=C3C=CC=CN32)cc1 (configuration not stated)	none
O=C(NCc1ccccn1)c1ccc2c(c1)N(Cc1ccccc1)CCS2	none
C[C@H](NS(=O)(=O)c1ccc([N+](=O)[O-])cc1)C(=O)NCCNC(=O)[C@@H](C)NS(=O)(=O)c1ccc([N+](=O)[O-])cc1	none
O=C(Nc1nc(-c2ccco2)c(-c2ccco2)s1)c1ccc(F)cc1F	none
O=C(COC(=O)c1c2c(nc3ccccc13)/C(=C/c1cccc([N+](=O)[O-])c1)CCC2)NC1CCS(=O)(=O)C1 (configuration not stated)	none
COC(=O)CCC(=O)OC1(C)C(=O)C=C2C=C(C3CC3)N(c3ccccc3)C=C2C1=O (configuration not stated)	none
CC(c1ccc(O)cc1)c1cn(C)c2ccccc12 (configuration not stated)	none
N/C(Cc1ccc(Cl)cc1Cl)=N\OC(=O)c1cccs1	none
O=C(C(=O)N1CCC(CNC(=O)C2COc3ccccc3O2)CC1)c1cc2ccccc2o1 (configuration not stated)	none
Cc1ccc(CN2CCC(N3CC(C)OC(C)C3)CC2)cc1 (configuration not stated)	TDP2 absorb 25 | TDP2 confirm inactive
O=C(c1ccco1)[C@@H]1[C@@H]2C(=O)N(c3ccc(F)cc3)C(=O)[C@@H]2C2c3ccccc3C=CN21 (some centres not stated)	TDP2 absorb 29.0 | TDP2 confirm inactive
O=C1c2ccccc2C(=O)C12OC2c1cccc2ccccc12 (configuration not stated)	TDP2 absorb 73.5 | TDP2 confirm 75.8
CCCCN(C(=O)c1ccc(NC2CC2)c([N+](=O)[O-])c1)c1c(N)n(CCCC)c(=O)[nH]c1=O	none
NC(=O)C1CCN(C2=C(Cl)C(=O)c3ccccc3C2=O)CC1	TDP2 absorb 50 | TDP2 confirm 76
CNC(=O)C(=O)Nc1c(O)c2ccccc2[nH]c1=O	TDP2 absorb 27 | TDP2 confirm inactive
COc1ccc(-c2csc3ncnc(N4CCN(S(=O)(=O)c5cccc(C(F)(F)F)c5)CC4)c23)cc1	TDP2 absorb 25 | TDP2 confirm inactive
COC(=O)CCC(=O)OC1(C)C(=O)C=C2C=C(C3CC3)N(C(CO)CO)C=C2C1=O (configuration not stated)	TDP2 absorb 30 | TDP2 confirm inactive
COc1ccc(C(C)=O)cc1Cn1c(C)c(C(=O)NCc2ccc(C(C)C)cc2)sc1=O	none
COC(=O)C1CSC(C)(C)C(=O)N1 (configuration not stated)	none
COC(=O)c1c(Cl)c2n3ccccc3c(C)c(-c3ccccc3)c-2c1C(=O)OC	TDP2 absorb 32 | TDP2 confirm inactive
COC(=O)c1noc(C)c1-c1ccnn1C(=O)c1ccc(C)cc1	TDP2 absorb 24.7 | TDP2 confirm inactive
CCS(=O)(=O)c1nc(S(=O)(=O)c2ccc(C)cc2)c(N2CCN(CCO)CC2)s1	TDP2 absorb 25.3 | TDP2 confirm inactive
O=C(Cc1ccccc1Cl)NC1(O)C(=O)c2ccccc2C1=O	TDP2 absorb 47.4 | TDP2 confirm 54.1
CCN(CC(=O)c1c(N)n(C)c(=O)n(C)c1=O)c1cccc2ccccc12	TDP2 absorb 37.6 | TDP2 confirm inactive
NS(=O)(=O)c1ccc(-c2ccc(/C=N/NC(=O)c3ccc([N+](=O)[O-])cc3)o2)cc1	none
CCOC(=O)N1CCN(C2=C(NS(=O)(=O)c3ccccc3)C(=O)c3ccccc3C2=O)CC1	TDP2 absorb 64, LEDGF integ inh 22 | TDP2 confirm inactive
CCN(CC)CCCNc1nc(-c2ccccc2)nc2ccccc12	none
Clc1ccc(-c2nc3ccccn3c2CN2CCCCC2)cc1	none
COc1ccc(-c2ccc(/C=N/N3C(=O)C4C5C=CC(C6CC56)C4C3=O)o2)c([N+](=O)[O-])c1 (configuration not stated)	none
COc1ccc(C(=O)NCc2ccccc2OC)cc1	none
COc1ccc(OC)c(NC(=O)CSc2nnc(CNC(=O)c3ccco3)o2)c1	none
Cc1ccc(NC2=C/C(=N/S(=O)(=O)c3cccs3)c3ccccc3C2=O)cc1	TDP2 absorb 36.1 | TDP2 confirm 41.0
COCCOC(=O)C1=C(C)NC2(O)c3ccccc3C(=O)C12O (configuration not stated)	TDP2 absorb 46.0 | TDP2 confirm inactive
C[C@H]1CN([C@@H](C)CO)C(=O)CCCn2cc(nn2)CO[C@@H]1CN(C)C(=O)c1ccc2ccn(C)c2c1	none
COC(=O)C1=C(C(C)=O)C(c2ccc(C(=O)OC)cc2)n2nnnc2N1 (configuration not stated)	TDP2 absorb 34.4 | TDP2 confirm inactive
COc1ccc2nc(NC(=O)CN3C(=O)NC4(CCCC4)C3=O)sc2c1	TDP2 absorb 63.2 | TDP2 confirm inactive
COCCCNC(=O)C[C@H]1C[C@@]2(C(=O)OC)C(=C[C@H](C(C)C)O[C@@H]2C2CC2)N(CCC2=CCCCC2)C1=O	none
